Laboratory results published in PMC3361572 (Chemistry & biology, 2012).
Entries after “also recorded” stand apart in the source; their conditions may differ.

Columns and labels:
[1] = biological target: T1, MAGL (Rattus norvegicus, UniProt Q8R431); assay: brain 2-AG hydrolytic activity from KML29-treated rats; type: in vivo; details: 4 h
T1 sequence (Q8R431 1-303): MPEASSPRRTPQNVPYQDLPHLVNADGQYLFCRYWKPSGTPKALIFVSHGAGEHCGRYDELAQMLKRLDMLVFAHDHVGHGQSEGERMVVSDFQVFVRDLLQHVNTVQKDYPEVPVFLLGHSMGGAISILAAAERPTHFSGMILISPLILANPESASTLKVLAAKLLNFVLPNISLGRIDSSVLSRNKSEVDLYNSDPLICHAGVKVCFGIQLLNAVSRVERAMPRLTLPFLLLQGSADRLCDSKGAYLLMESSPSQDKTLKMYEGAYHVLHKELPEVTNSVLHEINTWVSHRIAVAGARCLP
In short: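 Wistar rats received the test compound i.p. (1–40 mg kg−1 in saline:emulphor:ethanol 18:1:1) or vehicle and were killed after 4 h. Brain MAGL and FAAH activities were measured as hydrolysis of 2-AG and AEA, respectively. Means ± SEM, n = 3 rats/group, compared with vehicle-treated rats.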

[2] = biological target: T1, MAGL; assay: competitive ABPP of peripheral tissues from KML29-treated rats; type: in vivo; details: 4 h
In short: (§1)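 Wistar rats were injected i.p. with the test compound (1–40 mg kg−1) or vehicle. Vehicle was saline:emulphor:ethanol 18:1:1, with prolonged sonication and mild heating to dissolve. Rats were killed at 4 h. Brain, liver, lung and spleen proteomes were labelled with FP-Rh, separated by SDS-PAGE and scanned for in-gel fluorescence. Inhibition was scored as reduced probe labelling. n = 3 rats/group.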

[3] = test system: carboxylesterase (CES) enzymes; assay: gel-based ABPP of liver, lung and spleen from inhibitor-treated mice; type: in vivo, mouse
[4] = biological target: T2, FAAH (Mus musculus, UniProt O08914); assay: competitive ABPP, mouse brain membrane proteome; type: biochemical; details: mouse brain proteome, concentration range tested 0.001–50 μM
T2 sequence (O08914 1-579): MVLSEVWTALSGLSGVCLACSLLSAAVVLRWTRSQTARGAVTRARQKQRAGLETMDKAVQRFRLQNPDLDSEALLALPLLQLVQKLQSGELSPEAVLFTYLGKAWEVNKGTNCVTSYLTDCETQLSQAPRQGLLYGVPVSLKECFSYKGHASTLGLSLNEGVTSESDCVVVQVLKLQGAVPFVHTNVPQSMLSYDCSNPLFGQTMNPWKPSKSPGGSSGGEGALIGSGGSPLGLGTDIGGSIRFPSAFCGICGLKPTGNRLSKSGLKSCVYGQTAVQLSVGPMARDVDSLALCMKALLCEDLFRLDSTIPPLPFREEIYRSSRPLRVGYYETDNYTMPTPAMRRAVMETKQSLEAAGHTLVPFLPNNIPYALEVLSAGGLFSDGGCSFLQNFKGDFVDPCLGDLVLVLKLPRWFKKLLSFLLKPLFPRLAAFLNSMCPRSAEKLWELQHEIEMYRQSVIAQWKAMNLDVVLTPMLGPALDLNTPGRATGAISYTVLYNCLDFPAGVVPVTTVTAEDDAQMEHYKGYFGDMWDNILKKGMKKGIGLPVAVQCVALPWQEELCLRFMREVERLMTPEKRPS
In short: (§2)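 Brain (mouse or rat) or mouse lung proteomes were preincubated with the test compound, then treated with the serine hydrolase probe FP-Rh. Samples were separated by SDS-PAGE and read by in-gel fluorescence scanning. Inhibition was taken as reduced FP-Rh labelling of MAGL, ABHD6, FAAH or CES bands, and IC50 values were calculated from quantified gel bands. Three independent experiments.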

[5] = biological target: T3, ABHD6 (Mus musculus, UniProt Q8R2Y0); assay: competitive ABPP, mouse brain membrane proteome; type: biochemical; details: mouse brain serine hydrolase activities, full ABPP gel
T3 sequence (Q8R2Y0 1-336): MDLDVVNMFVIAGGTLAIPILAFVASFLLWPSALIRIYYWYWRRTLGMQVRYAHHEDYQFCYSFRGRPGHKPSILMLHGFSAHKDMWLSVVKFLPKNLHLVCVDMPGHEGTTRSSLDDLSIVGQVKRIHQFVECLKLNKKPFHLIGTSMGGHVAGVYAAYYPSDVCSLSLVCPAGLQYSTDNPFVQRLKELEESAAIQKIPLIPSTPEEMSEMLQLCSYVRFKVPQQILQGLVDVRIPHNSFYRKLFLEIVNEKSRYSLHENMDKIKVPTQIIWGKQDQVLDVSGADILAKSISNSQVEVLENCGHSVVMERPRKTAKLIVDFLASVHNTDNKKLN
In short: as §2

[6] = biological target: T4, MAGL (Mus musculus, UniProt O35678); assay: competitive ABPP of brain from inhibitor-treated mice; type: in vivo; details: for blockade of MAGL activity in brain: C57Bl/6 mice, 4 h
T4 sequence (O35678 1-303): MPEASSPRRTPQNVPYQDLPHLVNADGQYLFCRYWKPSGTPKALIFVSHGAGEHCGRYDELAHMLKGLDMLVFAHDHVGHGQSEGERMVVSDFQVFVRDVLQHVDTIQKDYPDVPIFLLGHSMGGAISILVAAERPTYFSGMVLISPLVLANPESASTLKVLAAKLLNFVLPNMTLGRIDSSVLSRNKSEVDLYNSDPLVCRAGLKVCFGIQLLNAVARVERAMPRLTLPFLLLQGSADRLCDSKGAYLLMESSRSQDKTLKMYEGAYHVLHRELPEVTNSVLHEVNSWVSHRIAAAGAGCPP

[7] = biological target: T1, MAGL; assay: competitive ABPP of brain from KML29-treated rats; type: in vivo; details: Wistar rats, 40 mg kg^−1 i.p., 4 h
In short: as §1

[8] = dissolution in dosing vehicle; type: physicochemical
In short: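 Test compound was dissolved with prolonged sonication and mild heating. Vehicle was PEG for oral dosing, or saline:emulphor:ethanol (18:1:1) for i.p. dosing.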

For O=C(OC(C(F)(F)F)C(F)(F)F)N1CCC(C(O)(c2ccc3c(c2)OCO3)c2ccc3c(c2)OCO3)CC1 [KML29], the “decrease of brain 2-AG hydrolytic activity” value ([1]; 20 mg kg^−1 i.p.) was 50%, the “decrease of brain 2-AG hydrolytic activity” value ([1]; 40 mg kg^−1 i.p.) was 80% and the “MAGL inhibition in lung and spleen” value ([2]; 5 mg kg^−1 i.p.) was “complete MAGL inhibition”. For the same compound, the “MAGL inhibition in liver” value ([2]; 20 mg kg^−1 i.p.) was “complete MAGL inhibition”, the “CES inhibition in peripheral tissues, chronic dosing” value ([3]; 40 mg kg^−1 p.o., six days) was “minimal cross-reactivity with CES enzymes” and the “doses at which CES cross-reactivity (single ~70 kDa enzyme) was detected” value ([3]; p.o., 4 h, peripheral tissues) was 20 to 40 mg/kg. The “FAAH inhibition / cross-reactivity (gel-based ABPP)” value [4] was “No inhibition of FAAH was detected; also recorded: complete selectivity for MAGL over FAAH”, the “concentrations with inhibition of ABHD6” value [5] was greater than 1 µM and the “blockade of MAGL activity in brain” value ([6]; 5 mg kg^−1 p.o.) was “partial inhibition”. For the same compound, the “blockade of MAGL activity in brain” value ([6]; 20 mg kg^−1 p.o.) was “maximal inhibition”, the “time until which brain MAGL inhibition was sustained” value ([6]; mice, single oral dose 20 mg kg^−1) was 12 to 24 h and the “time post-administration of maximal inhibition of brain MAGL” value ([6]; mice, single oral dose 20 mg kg^−1, earliest time point tested) was no more than 1 h. The “inhibition of brain MAGL” value [7] was greater than 90% and the “dissolution in vehicles for p.o. (PEG) or i.p. [saline:emulphor:ethanol (18:1:1)] administration” value [8] was “Prolonged sonication and mild heating were also required”.
